How the values were obtained:
[1] = target: T1, COX1 (Prostaglandin G/H synthase 1) (Ovis aries, UniProt P05979); experiment: Inhibition of sheep COX1 at 10 uM assessed as reduction in PGE2 formation using arachidonic acid as substrate by enzyme immunoassay relative to control; settings: probe arachidonic acid
T1 sequence (P05979 whole entry): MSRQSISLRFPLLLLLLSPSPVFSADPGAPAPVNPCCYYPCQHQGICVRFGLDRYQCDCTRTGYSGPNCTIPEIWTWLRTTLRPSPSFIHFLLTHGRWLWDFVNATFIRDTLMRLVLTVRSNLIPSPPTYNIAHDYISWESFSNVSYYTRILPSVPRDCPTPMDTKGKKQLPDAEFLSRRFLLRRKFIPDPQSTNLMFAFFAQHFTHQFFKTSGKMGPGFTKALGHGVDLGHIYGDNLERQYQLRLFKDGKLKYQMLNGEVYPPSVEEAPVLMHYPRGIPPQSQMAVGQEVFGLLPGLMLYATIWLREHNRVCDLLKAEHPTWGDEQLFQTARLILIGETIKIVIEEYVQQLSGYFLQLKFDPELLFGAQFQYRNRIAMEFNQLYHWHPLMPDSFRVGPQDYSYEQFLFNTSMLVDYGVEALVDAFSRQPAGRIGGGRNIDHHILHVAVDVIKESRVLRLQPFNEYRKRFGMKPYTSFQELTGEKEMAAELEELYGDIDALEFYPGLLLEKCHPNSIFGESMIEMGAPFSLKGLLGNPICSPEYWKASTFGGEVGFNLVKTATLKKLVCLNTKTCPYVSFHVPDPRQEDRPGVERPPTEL
Summary of the method: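 Recombinant ovine COX-1, test agent at 10 μM, arachidonic acid as substrate. PGE2 formed is measured by competitive EIA (PGE2–acetylcholinesterase tracer, monoclonal anti-PGE2, Ellman's reagent, absorbance 412 nm) and quantified from an 8-point PGE2 standard curve. Result given as % inhibition of enzyme activity.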

Platelet [2] = experiment: Antiplatelet activity in human platelet rich plasma assessed as inhibition of arachidonic acid-induced platelet aggregation at 100 uM preincubated for 5 mins followed by arachidonic acid addition measured for 3 mins by aggregometric analysis relative to control; format: functional
Summary of the method: (§1)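 Citrated venous blood (3.2% citrate, 1:9) from healthy donors free of antiplatelet drugs for 10 days; PRP from 800 rpm 10 min spin, PPP from 1500 rpm 10 min; count set to 3.8 × 10^5 platelets […]. PRP stirred at 1100 rpm, 37 °C; compound in DMSO (1% carrier) 5 min before agonist (AA final 700 μM; collagen 5 μg ml−1). Turbidimetric read, triplicate; % inhibition versus DMSO-treated maximum aggregation.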

MCF7 = experiment: Cytotoxicity against human MCF7 cells after 72 hrs by SRB assay; format: functional, cell-based
Summary of the method: (§2)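 Cells cultured in DMEM with 10% FBS, 1% non-essential amino acids, penicillin/streptomycin, 37 °C, 5% CO2. 2000–3000 cells per well seeded, grown 24 h, then exposed 72 h to compound (DMSO) at 40, 20, 10, 5, 2.5 μM. TCA fixation, 0.4% SRB stain, unbound dye washed off with 1% acetic acid, bound dye dissolved in 10 mM Tris base, absorbance 515 nm. IC50 against DMSO controls, triplicate.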

Huh-7 = experiment: Cytotoxicity against human HuH7 cells after 72 hrs by SRB assay; format: functional, cell-based; summary of the method: as §2
Platelet [3] = experiment: Antiplatelet activity in human platelet rich plasma assessed as inhibition of arachidonic acid-induced platelet aggregation preincubated for 5 mins followed by arachidonic acid addition measured for 3 mins by aggregometric analysis; format: functional, cell-based
HCT-116 = experiment: Cytotoxicity against human HCT116 cells after 72 hrs by SRB assay; format: functional, cell-based; summary of the method: as §2
Platelet [4] = experiment: Antiplatelet activity in human platelet rich plasma assessed as inhibition of collagen-induced platelet aggregation at 100 uM preincubated for 5 mins followed by arachidonic acid addition measured for 3 mins by aggregometric analysis relative to control; format: functional; summary of the method: as §1
[5] = Homo sapiens, MCF7, 72 h, read-out: IC50
[6] = Homo sapiens, HCT-116, 72 h, read-out: IC50
[7] = Homo sapiens, Huh-7, 72 h, read-out: IC50

Row | SMILES | inhibition at 10 µM [1] [%] | inhibition at 100 µM (Platelet [2]) [%] | IC50 (MCF7; [5]) [µM] | IC50 (Huh-7; huh-7) | IC50 (Platelet [3]) [µM] | IC50 (HCT-116; [6]) [µM] | inhibition at 100 µM (Platelet [4]) [%] | IC50 (MCF7; mcf7) | IC50 (Huh-7; [7]) [µM] | IC50 (HCT-116; hct-116)
1 | O=C(/C=C/c1cn(-c2ccccc2)nc1-c1ccncc1)NCCc1cccnc1 | 9.37 | 93.7 | 16.1 | Not Active | 29.1 | 14.6 | 86.9 |  |  | 
2 | CS(=O)(=O)c1ccc(-n2cc(/C=C/C(=O)NCc3ccncc3)c(-c3cccnc3)n2)cc1 | 12.5 | 6.2 |  | Not Active |  | 31.7 | 40.9 | Not Active |  | 
3 | Cc1nccn1CCNC(=O)/C=C/c1cn(-c2ccccc2)nc1-c1ccncc1 | 16.9 | 2.54 |  |  |  | 12.6 | 35 | Not Active | 21 | 
4 | COc1ccc2c(c1)c(CC(=O)O)c(C)n2C(=O)c1ccc(Cl)cc1 [INDOMETHACIN] | 69.5 |  |  |  |  |  |  |  |  | 
5 | O=C(/C=C/c1cn(-c2ccccc2)nc1-c1ccncc1)NCCc1ccccn1 | 13.1 | 100 | 12.2 |  | 32.8 |  | 41.9 |  | 27.3 | Not Active
6 | Cc1nccn1CCNC(=O)/C=C/c1cn(-c2ccc(S(C)(=O)=O)cc2)nc1-c1cccnc1 | 29.6 | 14.3 |  | Not Active |  |  | 8.6 | Not Active |  | Not Active
7 | CS(=O)(=O)c1ccc(-n2cc(/C=C/C(=O)NCCc3ccccn3)c(-c3cccnc3)n2)cc1 | 54.6 | 90.7 | 14.3 | Not Active | 10.1 |  | 78.7 |  |  | Not Active
8 | O=C(/C=C/c1cn(-c2ccccc2)nc1-c1ccncc1)NCCc1ccncc1 | 26.6 | 71.4 | 11 |  |  | 7.1 | 74.6 |  | 6.5 | 
9 | O=C(/C=C/c1cn(-c2ccccc2)nc1-c1cccnc1)NCc1cccnc1 | 5.56 | 1.26 | 30.9 |  |  | 21.6 | 63.3 |  | 21 | 
10 | O=c1[nH]cc(F)c(=O)[nH]1 [FLUOROURACIL] |  |  | 1.4 |  |  |  |  |  |  | 
11 | Cc1nccn1CCCNC(=O)/C=C/c1cn(-c2ccc(S(C)(=O)=O)cc2)nc1-c1cccnc1 | 36.8 | 19.5 |  | Not Active |  |  | 11.1 | Not Active |  | Not Active
12 | O=C(/C=C/c1cn(-c2ccccc2)nc1-c1cccnc1)NCc1ccccn1 | 11.3 | 0 | 27.8 |  |  | 24.5 | 56.5 |  | 18.5 | 
13 | Cc1nccn1CCCNC(=O)/C=C/c1cn(-c2ccccc2)nc1-c1ccncc1 | 5.41 | 7.91 |  |  |  | 10.8 | 41.3 | Not Active | 21.1 | 
14 | O=C(/C=C/c1cn(-c2ccccc2)nc1-c1ccncc1)NCc1ccncc1 | 5.82 | 4.96 |  |  |  | 19.9 | 50.1 | Not Active | 32.6 | 
15 | CS(=O)(=O)c1ccc(-n2cc(/C=C/C(=O)NCCc3cccnc3)c(-c3cccnc3)n2)cc1 | 1.31 | 14.6 |  | Not Active |  |  | 70.3 | Not Active |  | Not Active
